Here are results for 9 compounds from ChEMBL document CHEMBL1828589, “Isoeugenol-based novel potent antioxidants: synthesis and reactivity” (Eur J Med Chem, 2011).

Common to all, as to format: functional
Test [1] can be described thus: Antioxidant activity assessed as inhibition of linoleic acid lipid peroxidation at 100 ug/ml measured after 6 hrs by ferric thiocynate method. In short, it runs like this:
(§1)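 Mitsuda ferric thiocyanate method. Linoleic acid/Tween 20 emulsion in 0.2 M phosphate pH 7.0, mixed with ethanolic compound and buffer. Incubated at 37 °C in the dark and sampled every 6 h. Aliquot taken into 75% ethanol, 30% ammonium thiocyanate and 0.02 M FeCl2 in 3.5% HCl; A500 read after 3 min. Inhibition % = (Ac−As)/Ac×100 against a no-compound control. Triplicates.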

Test [2] can be described thus: Antioxidant activity assessed as inhibition of linoleic acid lipid peroxidation at 100 ug/ml measured after 12 hrs by ferric thiocynate method. The method, boiled down: as §1
A short description of test [3]: Antioxidant activity assessed as inhibition of linoleic acid lipid peroxidation at 100 ug/ml measured after 18 hrs by ferric thiocynate method. In short, it runs like this:
as §1

The nature of test [4]: Antioxidant activity assessed as inhibition of linoleic acid lipid peroxidation at 100 ug/ml measured after 24 hrs by ferric thiocynate method. In short, it runs like this:
as §1

Test [5] in a line: Antioxidant activity assessed as inhibition of linoleic acid lipid peroxidation at 100 ug/ml measured after 30 hrs by ferric thiocynate method. In short, it runs like this:
as §1

Test [6] can be described thus: Antioxidant activity assessed as inhibition of linoleic acid lipid peroxidation at 100 ug/ml measured after 36 hrs by ferric thiocynate method. In short, it runs like this: as §1
The subject of test [7] is Radical scavenging activity. The test can be described thus: Antioxidant activity assessed as residual DPPH radical scavenging activity after 30 mins by spectrophotometric analysis. In short, it runs like this: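 Compound in ethanol at 10–40 µg/mL (3 mL) mixed with 1 mL of 0.1 mM ethanolic DPPH. Shaken, then left 30 min at room temperature, read at 517 nm. IC50 (µM) is the concentration giving a 50% fall in absorbance, from regression; three repeats.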

A short description of test [8]: Antioxidant activity assessed as residual ABTS+ radical scavenging activity after 30 mins by spectrophotometric analysis. The method, boiled down:
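ABTS radical cation formed from 2 mM ABTS and 2.45 mM potassium persulfate in water, kept dark at room temperature for 12 h. Ethanolic compound at 10–30 µg/mL added to the radical solution. Remaining radical read at 734 nm and converted to concentration by a calibration curve (0.033–0.33 mM). IC50 (µM) by regression; three repeats.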

Test [9] in a line: Antioxidant activity assessed as superoxide radical scavenging activity after 40 mins by Zhishen's method. The method, boiled down: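 Riboflavin (3×10⁻⁵ M), methionine (1×10⁻² M) and NBT (1×10⁻⁴ M) in 0.05 M phosphate pH 7.8. Illuminated 25 °C for 40 min to form formazan; absorbance at 560 nm, with an unilluminated mixture as control. Compounds tested at 10–40 µg/mL. IC50 (µM) by regression; three repeats.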

Test [10] in a line: Antioxidant activity assessed as ferric to ferrous reduction at 10 ug/ml by FRAP assay. The method, boiled down:
(§2)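 Oyaizu method, adjusted. Diluted compound in ethanol mixed with 0.2 mol/L phosphate buffer pH 6.6 and 1% K3Fe(CN)6, held 50 °C for 20 min. Then 10% trichloroacetic acid added and spun at 10,000g for 10 min. Upper layer mixed with water and 0.1% FeCl3, absorbance read at 700 nm. Mean ± SD of three replicate assays.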

The nature of test [11]: Antioxidant activity assessed as ferric to ferrous reduction at 20 ug/ml by FRAP assay. The method, boiled down:
as §2

A short description of test [12]: Antioxidant activity assessed as ferric to ferrous reduction at 30 ug/ml by FRAP assay. The method, boiled down: as §2
Test [13] can be described thus: Antioxidant activity assessed as ferric to ferrous reduction activity at 40 ug/ml by FRAP assay. In short, it runs like this: as §2

On to `CCOc1cccc(C(CC)c2ccc(O)c(OC)c2)c1O` (configuration not stated), for which the inhibition in [1] was 37%; in test [2] it was 77%; in test [3] it was 89%; in test [4], 96%; in test [5], 97%; in test [6], 96%. Further, the IC50 was found to be 6.19 µM in [7], 7.19 µM in test [8] and 13.7 µM in test [9]. Further, the Activity in test [10] worked out at 0.21; in [11], 0.22; in test [12], 0.25; in [13], 0.28.
Turning to `CCC(c1ccc(O)c(OC)c1)c1cccc(C(C)C)c1O` (configuration not stated), the inhibition in test [1] is 38%; in test [2], 78%; in test [3], 88%; in test [4], 95%; in test [5], 97%; in [6], 96%. Further, the IC50 in test [7] was 6.3 µM; in [8] it was 7 µM; in test [9], 10.1 µM. Also, the Activity in test [10] came out at 0.22; in [11], 0.2; in [12] it was 0.2; in test [13] it was 0.24.
As for `CCC(c1ccc(O)c(OC)c1)c1ccc(O)cc1O` (configuration not stated), the inhibition in [1] is 36%; in [2], 75%; in test [3], 85%; in [4], 94%; in test [5], 97%; in test [6], 94%. Moreover, the IC50 in test [7] was determined as 6.71 µM; in test [8], 10.1 µM; in test [9] it was 15.3 µM. Further, the Activity in test [10] amounted to 0.27; in test [11], 0.32; in test [12], 0.36; in test [13], 0.47.
Turning to `CCC(c1ccc(O)c(OC)c1)c1ccccc1O` (configuration not stated), the inhibition in test [1] is 32%; in [2], 75%; in test [3], 90%; in test [4] it was 94%; in [5] it was 97%; in test [6] it was 96%. In addition, the values for the concentration for half-maximal inhibition (IC50) in test [7], in test [8] and in test [9] were 7.83 µM, 8.53 µM and 10.5 µM, respectively. Besides, the Activity came to 0.26 in test [10], 0.27 in test [11], 0.3 in [12] and 0.34 in [13].
Regarding `CCC(c1ccc(O)c(O)c1)c1ccc(O)c(OC)c1` (configuration not stated), the inhibition in test [1] was 37%; in [2], 78%; in [3] it was 90%; in [4] it was 96%; in test [5], 98%; in test [6], 97%. Also, the values for the concentration for half-maximal inhibition (IC50) in test [7], in test [8] and in test [9] were 5.8 µM, 8.28 µM and 6.61 µM, respectively. For the same compound, the Activity turned out to be 0.43 in [10], 0.55 in [11], 0.58 in test [12] and 0.64 in [13].
Take `Cc1c(C)c2c(c(C)c1O)CCC(C)(C(=O)O)O2` (configuration not stated) [TROLOX]: the inhibition in [1] was 35%; in test [2] it was 70%; in test [3], 87%; in test [4], 89%; in test [5] it was 92%; in test [6], 86%. Further, the IC50 in test [7] is 5.84 µM; in test [8], 8 µM; in [9] it was 61.3 µM. The Activity in test [10] worked out at 0.23; in [11], 0.38; in test [12] it was 0.56; in test [13], 0.72.
As to `CCC(c1ccc(O)c(OC)c1)c1cccc(O)c1O` (configuration not stated), the inhibition in [1] came to 34%; in [2], 74%; in [3] it was 90%; in [4] it was 94%; in test [5], 97%; in test [6] it was 96%. Also, the IC50 was 5.8 µM in test [7], 8.43 µM in [8] and 6.17 µM in [9]. For the same compound, the Activity was determined as 0.49 in test [10], 0.54 in [11], 0.58 in [12] and 0.73 in test [13].
Regarding `C/C=C\c1ccc(O)c(OC)c1` [ISOEUGENOL], the inhibition in test [1] was 28%; in test [2] it was 42%; in test [3], 90%; in test [4], 96%; in test [5] it was 91%; in [6] it was 82%. Further, the IC50 in [7] came out at 40.7 µM; in test [8] it was 8.84 µM; in test [9], 42.3 µM. Further, the Activity in test [10] was 0.32; in test [11], 0.37; in test [12], 0.41; in [13] it was 0.43.
Turning to `Cc1cc(C(C)(C)C)c(O)c(C(C)(C)C)c1` [BUTYLATED HYDROXYTOLUENE], the inhibition in test [1] was 47%; in [2], 81%; in [3] it was 92%; in [4] it was 97%; in test [5] it was 98%; in test [6], 98%. The IC50 worked out at 11.5 µM in test [7], 10.2 µM in [8] and 28.4 µM in test [9]. The Activity in test [10] was determined as 0.27; in test [11], 0.39; in test [12] it was 0.5; in [13], 0.6.
